ChEMBL document CHEMBL1122222, “Synthesis and biological activities of the Z isomers of carbapenem antibiotics” (J Med Chem, 1983)
Values after ≈ are worked out from the molar mass of the structure shown.

Columns and labels:
[1] = system: Escherichia coli; assay: MIC against Escherichia coli O-111; type: functional
In short: (§1)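 Agar dilution MIC on Trypticase soy agar; inoculum one loopful of bacterial suspension at 10⁸ cfu/mL.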

[2] = system: Proteus vulgaris; assay: Inhibition of growth of Proteus vulgaris IFO 3988; type: functional; in short: as §1
[3] = biological target: Beta-lactamase (Staphylococcus aureus, UniProt P00807); assay: Beta-lactamase inhibitory activity against penicillinase of Staphylococcus aureus 1840; conditions: read-out: I50 (converted)
Chain of Beta-lactamase (Staphylococcus aureus, UniProt P00807) (P00807 whole entry): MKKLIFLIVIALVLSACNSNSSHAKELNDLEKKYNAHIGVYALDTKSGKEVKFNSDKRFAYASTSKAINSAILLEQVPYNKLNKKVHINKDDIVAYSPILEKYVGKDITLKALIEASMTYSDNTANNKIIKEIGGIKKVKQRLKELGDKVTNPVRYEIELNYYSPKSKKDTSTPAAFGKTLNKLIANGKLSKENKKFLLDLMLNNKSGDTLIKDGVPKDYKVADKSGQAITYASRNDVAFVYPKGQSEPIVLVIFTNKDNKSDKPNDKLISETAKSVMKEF

[4] = biological target: Beta-lactamase (Serratia marcescens, UniProt P18539); assay: Beta-lactamase inhibitory activity against cephalosporinase of Serratia marcescens. TN81; conditions: read-out: I50 (converted)
Chain of Beta-lactamase (Serratia marcescens, UniProt P18539) (P18539 whole entry): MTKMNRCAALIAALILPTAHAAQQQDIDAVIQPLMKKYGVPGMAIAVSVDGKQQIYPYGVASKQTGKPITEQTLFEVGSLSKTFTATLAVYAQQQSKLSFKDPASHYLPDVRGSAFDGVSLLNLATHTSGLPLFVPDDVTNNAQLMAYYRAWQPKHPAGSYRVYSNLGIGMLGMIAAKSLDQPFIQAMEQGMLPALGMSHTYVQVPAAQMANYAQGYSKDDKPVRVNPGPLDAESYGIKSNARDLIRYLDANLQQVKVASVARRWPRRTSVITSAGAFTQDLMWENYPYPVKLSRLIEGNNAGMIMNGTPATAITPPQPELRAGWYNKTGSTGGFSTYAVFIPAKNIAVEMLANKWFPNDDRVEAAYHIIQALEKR

[5] = system: Morganella morganii; assay: Inhibition of growth of Proteus morganii IFO 3168; type: functional; in short: as §1
[6] = system: Serratia marcescens; assay: Inhibition of growth of Serratia marcescens IFO 12648; type: functional; in short: as §1
[7] = species on record: Mus musculus; assay: Half life in mouse kidney homogenates; type: ADME
In short: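 Carbapenem at 50 µg/mL incubated in 10% mouse kidney homogenate at 30 °C; residual antibiotic measured at intervals by its β-lactamase-inhibiting activity.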

[8] = system: Klebsiella pneumoniae; assay: Inhibition of growth of Klebsiella pneumoniae DT; type: functional; in short: as §1
[9] = biological target: Beta-lactamase (Proteus vulgaris, UniProt P52664); assay: Beta-lactamase inhibitory activity against cephalosporinase of Proteus vulgaris GN4413; conditions: read-out: I50 (converted)
Chain of Beta-lactamase (Proteus vulgaris, UniProt P52664) (P52664 whole entry, looked up): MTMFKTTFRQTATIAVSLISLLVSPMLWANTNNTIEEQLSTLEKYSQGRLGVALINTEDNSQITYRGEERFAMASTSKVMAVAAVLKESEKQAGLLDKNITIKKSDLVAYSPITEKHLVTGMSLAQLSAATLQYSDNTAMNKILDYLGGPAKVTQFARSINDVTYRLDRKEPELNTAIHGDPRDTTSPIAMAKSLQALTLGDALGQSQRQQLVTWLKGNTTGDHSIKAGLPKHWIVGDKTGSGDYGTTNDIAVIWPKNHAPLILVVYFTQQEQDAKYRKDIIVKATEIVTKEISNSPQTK

[10] = system: Mus musculus; assay: In vivo synergistic protective effect with cefotiam in mice infected with Proteus vulgaris GN4815 at 0.1 mg/kg dose given sc; type: functional; conditions: route subcutaneous
[11] = system: Mus musculus; assay: In vivo synergistic protective effect with cefotiam in mice infected with Proteus vulgaris GN4815 at 1 mg/kg dose given sc; type: functional; conditions: route subcutaneous
[12] = system: Proteus mirabilis; assay: Inhibition of growth of Proteus mirabilis IFO 3849; type: functional; in short: as §1
[13] = system: Acinetobacter calcoaceticus; assay: Inhibition of growth of Acinetobacter calcoaceticus. IFO 13006; type: functional, acinetobacter calcoacet; conditions: Acinetobacter calcoaceticus, IFO 13006; read-out: MIC; in short: as §1
[14] = system: Mus musculus; assay: Effective does against ip infected Escherichia coli O-111 […] when administered sc; type: functional; conditions: Mus musculus; read-out: ED50
In short: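 Slc:ICR mice; ED50 calculated by the Reed–Muench method from survival recorded 5 days after infection.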

[15] = system: Citrobacter freundii; assay: Inhibition of growth of Citrobacter freundii IFO 12681; type: functional; conditions: Citrobacter freundii, IFO 12681; read-out: MIC; in short: as §1
[16] = system: Escherichia coli; assay: Inhibition of growth of Escherichia coli T-7; type: functional; conditions: Escherichia coli; read-out: MIC; in short: as §1
[17] = system: Enterobacter cloacae; assay: Inhibition of growth of Enterobacter cloacae IFO 12937; type: functional; conditions: Enterobacter cloacae, IFO 12937; read-out: MIC; in short: as §1
[18] = system: Staphylococcus aureus; assay: Inhibition of growth of Staphylococcus aureus 308 A-1; type: functional; conditions: Staphylococcus aureus; read-out: MIC; in short: as §1
[19] = system: Pseudomonas aeruginosa; assay: Inhibition of growth of Pseudomonas aeruginosa IFO 3455; type: functional; conditions: Pseudomonas aeruginosa, IFO 3455; read-out: MIC; in short: as §1
[20] = system: Mus musculus; assay: In vivo synergistic protective effect with cefotiam in mice infected with Proteus vulgaris GN4815 at 10 mg/kg dose given sc; type: functional; conditions: route subcutaneous
[21] = In vitro potentiation activity was tested after adding a concentration of […] into the agar plate of cefotiam; show synergistic effect; type: functional
[22] = biological target: Beta-lactamase (Serratia marcescens) (UniProt P18539)
Chain of Beta-lactamase (Serratia marcescens) (P18539 whole entry): as the sequence (P18539 whole entry) above

[23] = system: Mus musculus; assay: In vivo synergistic protective effect with cefotiam in mice infected with Proteus vulgaris GN4815 at 100 mg/kg dose given sc; type: functional; conditions: route subcutaneous
[24] = biological target: T1, Beta-lactamase (Proteus mirabilis) (UniProt P30897); conditions: Proteus vulgaris
T1 sequence (whole entry): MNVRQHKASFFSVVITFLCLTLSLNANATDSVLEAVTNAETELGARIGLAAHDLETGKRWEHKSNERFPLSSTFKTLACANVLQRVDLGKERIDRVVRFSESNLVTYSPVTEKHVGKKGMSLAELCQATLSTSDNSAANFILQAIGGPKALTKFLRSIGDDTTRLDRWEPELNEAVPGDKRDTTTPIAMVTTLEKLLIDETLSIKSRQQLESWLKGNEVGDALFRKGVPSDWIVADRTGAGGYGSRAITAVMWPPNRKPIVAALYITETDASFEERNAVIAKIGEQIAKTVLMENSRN

[25] = biological target: Beta-lactamase (Staphylococcus aureus) (UniProt P00807)
Chain of Beta-lactamase (Staphylococcus aureus) (P00807 whole entry): as the sequence (P00807 whole entry) above

[26] = In vitro potentiation activity was tested after adding a concentration of […] into the agar plate of ampicillin or cefotiam; show synergistic effect; type: functional
[27] = system: Klebsiella pneumoniae; assay: Beta-lactamase inhibitory activity against penicillinase of Klebsiella pneumoniae. TN1698
[28] = biological target: Beta-lactamase (Staphylococcus aureus) (UniProt P00807); remark: listed apart in the source
[29] = biological target: Beta-lactamase (Serratia marcescens) (UniProt P18539); remark: listed apart in the source
[30] = In vitro potentiation activity was tested after adding a concentration of […] into the agar plate of ampicillin; show synergistic effect; type: functional
[31] = biological target: Beta-lactamase (Staphylococcus aureus) (UniProt P00807); remark: listed apart in the source
[32] = biological target: Beta-lactamase (Serratia marcescens) (UniProt P18539); remark: listed apart in the source
[33] = biological target: T1, Beta-lactamase (Proteus mirabilis); conditions: Proteus vulgaris; remark: listed apart in the source
[34] = system: Mus musculus; assay: In vivo protective effect in mice infected with Proteus vulgaris GN4815 at (dose mg/kg) administered sc; type: functional
[35] = Escherichia coli, read-out: MIC
[36] = Proteus vulgaris, IFO 3988, read-out: MIC
[37] = Morganella morganii, IFO 3168, read-out: MIC
[38] = Serratia marcescens, IFO 12648, read-out: MIC
[39] = Klebsiella pneumoniae, read-out: MIC
[40] = Proteus mirabilis, IFO 3849, read-out: MIC

| Compound | IC50 [3] | IC50 [4] | T1/2 [7] | IC50 [9] | ED50 at 1 mg/kg [11] | MIC [13] | ED50 [14] | MIC [15] | MIC [1, 35] | MIC [2, 36] | MIC [5, 37] | MIC [16] | MIC [6, 38] | MIC [17] | MIC [8, 39] | MIC [18] | MIC [12, 40] | MIC [19] | also measured |
| --- | --- | --- | --- | --- | --- | --- | --- | --- | --- | --- | --- | --- | --- | --- | --- | --- | --- | --- | --- |
| CC(=O)N/C=C\[S+]([O-])C1=C(C(=O)[O-])N2C(=O)[C@@H](C(C)(C)O)[C@H]2C1.[Na+] (stereo in doubt; 11) | 151 nM | 0.933 nM | 45 min | 3.02 nM | 5.58 mg/kg | – | – | – | – | – | – | – | – | – | – | – | – | – | MIC [1]: <0.1 µg/mL; MIC [2]: 25 µg/mL; MIC [5]: 12.5 µg/mL; MIC [6]: 3.13 µg/mL; MIC [8]: 3.13 µg/mL; ED50 at 0.1 mg/kg [10]: 21.6 mg/kg; MIC [12]: 12.5 µg/mL |
| CC(=O)N/C=C\[S+]([O-])C1=C(C(=O)[O-])N2C(=O)[C@@H](C(C)(C)OS(=O)(=O)[O-])[C@H]2C1.[Na+].[Na+] (stereo in doubt; 8) | 515 nM | 38.6 nM | 75 min | 1.18 nM | 6.25 mg/kg | > 100 µg/mL | > 50 mg/kg | 25 µg/mL | 6.25 µg/mL | > 100 µg/mL | 100 µg/mL | 12.5 µg/mL | 50 µg/mL | 50 µg/mL | 50 µg/mL | 6.25 µg/mL | > 100 µg/mL | > 100 µg/mL | ED50 at 0.1 mg/kg [10]: 18.1 mg/kg; ED50 at 10 mg/kg [20]: 2.41 mg/kg |
| CC(=O)N/C=C\[S+]([O-])C1=C(C(=O)O)N2C(=O)[C@@H](C(C)(C)O)[C@H]2C1 (stereo in doubt; 22) | – | – | – | – | – | – | – | – | – | – | – | – | – | – | – | – | – | – | Activity [21]: synergistic effect |
| CC(=O)N/C=C/[S+]([O-])C1=C(C(=O)[O-])N2C(=O)[C@@H](C(C)(C)OS(=O)(=O)[O-])[C@H]2C1.[Na+].[Na+] (stereo partly specified) | 450 nM | 118 nM | 22 min | 0.793 nM | 12.5 mg/kg | 25 µg/mL | > 100 mg/kg | 12.5 µg/mL | 6.25 µg/mL | 50 µg/mL | 50 µg/mL | 12.5 µg/mL | 12.5 µg/mL | 25 µg/mL | 12.5 µg/mL | 12.5 µg/mL | 50 µg/mL | > 100 µg/mL | MIC [22]: 6.25 µg/mL; ED50 at 100 mg/kg [23]: 3.86 mg/kg; MIC [24]: 1.56 µg/mL; MIC [25]: 12.5 µg/mL; Activity [26]: synergistic effect; MIC [27]: 6.25 µg/mL; ED50 at 10 mg/kg [20]: 8.87 mg/kg |
| CC(=O)N/C=C\SC1=C(C(=O)[O-])N2C(=O)[C@@H](C(C)(C)OS(=O)(=O)[O-])[C@H]2C1.[Na+].[Na+] | 2220 nM | 113 nM | – | 8.44 nM | – | > 100 µg/mL | > 50 mg/kg | 50 µg/mL | 12.5 µg/mL | 100 µg/mL | 100 µg/mL | 100 µg/mL | 100 µg/mL | 100 µg/mL | 50 µg/mL | 6.25 µg/mL | 100 µg/mL | > 100 µg/mL | MIC [28]: 50 µg/mL; MIC [29]: 25 µg/mL; Activity [26]: synergistic effect; MIC [27]: 50 µg/mL |
| CC(=O)N/C=C/[S+]([O-])C1=C(C(=O)O)N2C(=O)[C@@H](C(C)(C)O)[C@H]2C1 (stereo in doubt; 20) | – | – | – | – | – | – | – | – | – | – | – | – | – | – | – | – | – | – | Activity [30]: synergistic effect |
| CC(=O)N/C=C\[S+]([O-])C1=C(C(=O)O)N2C(=O)[C@@H](C(C)OS(=O)(=O)O)[C@H]2C1 (stereo partly specified) | 7.52 nM | 0.752 nM | – | 0.354 nM | – | – | – | – | – | – | – | – | – | – | – | – | – | – | MIC [31]: 50 µg/mL (≈ 122 µM); MIC [32]: 25 µg/mL (≈ 61.2 µM); MIC [33]: 50 µg/mL (≈ 122 µM) |
| CN(C)CCn1nnnc1SCC1=C(C(=O)O)N2C(=O)[C@@H](NC(=O)Cc3csc(N)n3)[C@H]2SC1 [CEFOTIAM] | – | – | – | – | – | – | – | – | – | – | – | – | – | – | – | – | – | – | ED50 [34]: 35.5 mg/kg |
